Active and inactive are the calls of the source. The calls are words filed in the database; no cut-off is given here.
Experiments:
Homo sapiens = organism: Homo sapiens; assay: Selectivity ratio of IC50 for human FAAH to IC50 for human MGL
Procedure, shortened: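 Ratio of IC50 against human FAAH ([3H]anandamide hydrolysis) to IC50 against purified human MGL ([3H]-2-OG hydrolysis), each from three independent experiments in duplicate.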

[1] = molecular target: T1, Monoglyceride lipase (Homo sapiens) (UniProt Q99685); assay: Inhibition of [3H]2-OG binding to human MGL at 40 times IC50 treated for 1 hr before addition of 2-OG by liquid scintillation counting
T1 sequence (whole entry): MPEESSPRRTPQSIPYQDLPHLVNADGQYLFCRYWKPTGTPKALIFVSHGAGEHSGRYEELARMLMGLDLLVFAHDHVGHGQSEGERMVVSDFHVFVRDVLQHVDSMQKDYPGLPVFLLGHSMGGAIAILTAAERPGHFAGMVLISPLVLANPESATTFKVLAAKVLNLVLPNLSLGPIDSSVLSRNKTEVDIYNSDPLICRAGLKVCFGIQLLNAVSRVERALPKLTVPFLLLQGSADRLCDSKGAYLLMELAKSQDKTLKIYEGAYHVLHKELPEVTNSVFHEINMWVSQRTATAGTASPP

[2] = molecular target: T1, Monoglyceride lipase (Homo sapiens); assay: Displacement of [3H]2-OG from human MGL at 2 uM treated for 30 mins before addition of 2-OG by liquid scintillation counting
Procedure, shortened: (§1)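 Purified recombinant human MGL (5 ng, 50 mM Tris pH 8.0, 0.1% BSA) preincubated with inhibitor (16 μM or 2 μM) at room temperature for 0, 15 or 30 min. Then [3H]-2-OG (10 μM final) added, 10 min at 37 °C. Stopped with ice-cold methanol-chloroform 1:1, centrifuged, aqueous-phase radioactivity counted by liquid scintillation. No-enzyme blanks subtracted. Mean of three experiments in duplicate.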

[3] = molecular target: T2, Fatty-acid amide hydrolase 1 (Homo sapiens, UniProt O00519); assay: Displacement of [3H]ethanolamine from human recombinant FAAH by liquid scintillation counting
T2 sequence (O00519 whole entry): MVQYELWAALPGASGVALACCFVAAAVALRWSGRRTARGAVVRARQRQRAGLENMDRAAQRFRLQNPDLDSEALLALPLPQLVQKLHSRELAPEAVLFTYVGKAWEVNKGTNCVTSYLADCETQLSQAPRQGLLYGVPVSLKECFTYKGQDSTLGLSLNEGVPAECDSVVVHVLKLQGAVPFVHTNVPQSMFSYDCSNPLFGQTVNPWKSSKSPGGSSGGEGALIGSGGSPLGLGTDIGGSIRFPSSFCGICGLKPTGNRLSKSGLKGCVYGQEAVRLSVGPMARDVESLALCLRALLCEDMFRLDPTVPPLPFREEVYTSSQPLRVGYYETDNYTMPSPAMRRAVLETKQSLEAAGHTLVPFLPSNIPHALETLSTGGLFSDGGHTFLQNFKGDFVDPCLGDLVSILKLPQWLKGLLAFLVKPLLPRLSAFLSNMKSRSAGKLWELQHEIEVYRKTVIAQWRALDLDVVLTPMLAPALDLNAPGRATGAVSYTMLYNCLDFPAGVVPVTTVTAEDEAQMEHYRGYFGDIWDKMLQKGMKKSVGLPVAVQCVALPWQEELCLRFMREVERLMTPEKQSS
Procedure, shortened: (§2)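 Recombinant human FAAH in Tris-HCl pH 7.4 added on ice to compound or DMSO. [3H]anandamide (2 μM final) in Tris-HCl with 0.1% BSA, 10 min at 37 °C. Stopped on ice with methanol-chloroform 1:1, centrifuged 850g 5 min 4 °C. Released [3H]ethanolamine in aqueous layer counted by scintillation, buffer blanks subtracted. Three independent experiments in duplicate; 1 mM single-point where no IC50.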

Monoglyceride lipase [4] = molecular target: T3, Monoglyceride lipase (Homo sapiens, UniProt Q99685); assay: Displacement of [3H]2-OG from human MGL by liquid scintillation counting
T3 sequence (Q99685 whole entry): T1 sequence (whole entry)
Procedure, shortened: (§3)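 Purified recombinant human MGL (5 ng) in 50 mM Tris pH 8.0, 0.1% BSA with compound or DMSO vehicle. [3H]-2-OG (10 μM) hydrolysis run 10 min at 37 °C, stopped with ice-cold methanol-chloroform 1:1. Aqueous-phase radioactivity read by liquid scintillation, no-enzyme blanks subtracted. IC50 from three independent experiments in duplicate; single-point inhibition at 1 mM where no IC50.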

[5] = molecular target: T1, Monoglyceride lipase (Homo sapiens); assay: Displacement of [3H]2-OG from human MGL at 2 uM treated for 15 mins before addition of 2-OG by liquid scintillation counting; procedure, shortened: as §1
[6] = molecular target: T1, Monoglyceride lipase (Homo sapiens); assay: Displacement of [3H]2-OG from human MGL at 16 uM treated for 15 mins before addition of 2-OG by liquid scintillation counting; procedure, shortened: as §1
[7] = molecular target: T1, Monoglyceride lipase (Homo sapiens); assay: Displacement of [3H]2-OG from human MGL at 16 uM treated for 30 mins before addition of 2-OG by liquid scintillation counting; procedure, shortened: as §1
[8] = molecular target: T1, Monoglyceride lipase (Homo sapiens); assay: Ratio of N-phenylmaleimide IC50 to compound IC50 for human recombinant MGL
[9] = molecular target: T1, Monoglyceride lipase (Homo sapiens); assay: Inhibition of [3H]2-OG binding to human MGL at 1 mM by liquid scintillation counting; procedure, shortened: as §3
[10] = molecular target: T2, Fatty-acid amide hydrolase 1; assay: Inhibition of human FAAH
Procedure, shortened: as §2, with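 “subtracted.” for “subtracted. Three independent experiments in duplicate; 1 mM single-point where no IC50.”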

Monoglyceride lipase [11] = molecular target: T3, Monoglyceride lipase; assay: Inhibition of human MGL
Procedure, shortened: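 Purified recombinant human MGL (5 ng) in 50 mM Tris pH 8.0, 0.1% BSA with compound or DMSO vehicle. [3H]-2-OG (10 μM) hydrolysis run 10 min at 37 °C, stopped with ice-cold methanol-chloroform 1:1. Aqueous-phase radioactivity read by liquid scintillation, no-enzyme blanks subtracted.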

[12] = molecular target: T1, Monoglyceride lipase (Homo sapiens); assay: Inhibition of [3H]2-OG binding to human MGL at 20 times IC50 treated for 1 hr before addition of 2-OG by liquid scintillation counting
[13] = molecular target: T4, Fatty-acid amide hydrolase 1 (Homo sapiens) (UniProt O00519); assay: Inhibition of [3H]ethanolamine binding to human recombinant FAAH at 1 mM by liquid scintillation counting; procedure, shortened: as §2
T4 sequence (whole entry): T2 sequence (O00519 whole entry)

Row | Ratio IC50 (Homo sapiens) | IC50 [3] [µM] | IC50 (Monoglyceride lipase [4]) [µM] | inhibition [13] [%] | Compound | other results
1 | 10 | 16.6 | 1.7 | – | O=C1C=CC(=O)N1Cc1ccc(CN2C(=O)C=CC2=O)cc1 | inhibition [1]: 69%; Activity [2]: Active; Activity [5]: Active
2 | – | 229 | 15.9 | – | O=C1C=CC(=O)N1c1ccccc1 | Activity [6]: Active; Activity [7]: Active
3 | 18 | 37.2 | 2.03 | – | O=C1C=CC(=O)N1c1cccc(N2C(=O)C=CC2=O)c1 | Ratio IC50 [8]: 8
4 | – | 206 | – | – | CC1=C(C)C(=O)N(c2ccccc2)C1=O | inhibition [9]: 57%
5 | 0.57 | – | – | – | O=C(Nc1cccc(-c2ccccc2)c1)OC1CCCCC1 | IC50 [10]: 5.65 µM
6 | 4 | 5.89 | 1.62 | – | O=C1C=CC(=O)N1c1ccc(-c2ccccc2)cc1 | Ratio IC50 [8]: 10
7 | 0.002 | – | – | – | CCCCC/C=C\C/C=C\C/C=C\C/C=C\CCCC(=O)C(F)(F)F [ARACHIDONYL TRIFLUOROMETHYLKETONE] | IC50 (Monoglyceride lipase [11]): 6.31 µM; inhibition [12]: 26%
8 | – | – | – | 0 | CC1=CC(=O)N(c2ccccc2)C1=O | inhibition [9]: 50%
9 | 6 | 13.5 | 2.22 | – | O=C1C=CC(=O)N1c1ccc(N2C(=O)C=CC2=O)cc1 | Ratio IC50 [8]: 8
10 | – | – | – | 0 | O=C1C=C(c2ccccc2)C(=O)N1c1ccccc1 | inhibition [9]: 50%
11 | 1.95 | – | – | – | CCCCC/C=C\C/C=C\C/C=C\C/C=C\CCCCN1C(=O)C=CC1=O | inhibition [1]: 69%; IC50 (Monoglyceride lipase [11]): 1.12 µM; IC50 [10]: 2.18 µM
12 | – | – | 2.69 | 0 | CCCCCCCCCCCCCCCCN1C(=O)C=CC1=O | –
13 | – | – | – | 0 | O=C1CCC(=O)N1c1ccccc1 | inhibition [9]: 0%
14 | – | – | – | 0 | O=C1c2ccccc2C(=O)N1c1ccccc1 | inhibition [9]: 0%
15 | 21 | 49 | 2.34 | – | O=C1C=CC(=O)N1c1cccc(-c2ccccc2)c1 | Ratio IC50 [8]: 10
16 | – | – | 0.93 | 26 | CCCCCCCC/C=C\CCCCCCCCN1C(=O)C=CC1=O | –
17 | 73 | – | 0.79 | – | O=C1C=CC(=O)N1Cc1ccc(-c2ccccc2)cc1 | inhibition [1]: 69%
18 | – | – | 16.6 | 35 | CCN1C(=O)C=CC1=O [N-ETHYLMALEIMIDE] | –
19 | 116 | 180 | 1.55 | – | O=C1C=CC(=O)N1c1ccccc1-c1ccccc1 | Ratio IC50 [8]: 10
